Laboratory results: ChEMBL document CHEMBL5346942, “Identification and analysis of small molecule inhibitors of FosB from Staphylococcus aureus” (RSC Med Chem, 2023)
pKi: −log10 of the molar value. Values after ≈ are worked out from the molar mass of the structure shown.

What was measured:
[1] = tested on: Staphylococcus aureus; experiment: Antibacterial activity against Staphylococcus aureus JE2 harboring […] assessed as reduction in bacterial growth incubated overnight by double dilution method; type: functional
Summary of the method: (§1)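 S. aureus JE2 grown overnight at 37 °C on Mueller–Hinton agar; colonies suspended in MH broth to OD600 ~0.5, diluted 1:1000 and added to serial twofold dilutions of compound (water stocks 10 mg/mL). Incubated overnight at 37 °C; MIC read visually as the well with no growth. Sterile and growth control wells included. For combinations, fosfomycin diluted along one plate axis and inhibitor along the other, before the inoculum was added.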

[2] = tested on: HepG2; experiment: Cytotoxicity against human HepG2 cells assessed as reduction in cell viability at 64 ug/ml incubated for 24 hrs by resazurin dye based fluorescence analysis; type: toxicity; conditions: hepg2, 24 h, dose 64 µg/ml
Summary of the method: (§2)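 HEK-293 or HepG2 cells grown in DMEM with 10% FBS and 1% penicillin/streptomycin at 37 °C, 5% CO2. Positive control was 1% Triton X-100. Viability read by resazurin (2 mM stock) added for 24 h, measuring resorufin fluorescence.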

[3] = target: T1, Metallothiol transferase FosB (Staphylococcus aureus, UniProt Q5HDM4); experiment: Inhibition of Staphylococcus aureus FosB using L-cysteine as substrate assessed as inhibition constant for initial binding event by absorbance based DTNB assay
[4] = tested on: Staphylococcus aureus; experiment: Antibacterial activity against Staphylococcus aureus JE2 harboring […] assessed as fosfomycin MIC at 128 ug/ml incubated overnight by double dilution method; type: functional; conditions: dose 128 µg/ml; summary of the method: as §1
[5] = tested on: HEK293; experiment: Cytotoxicity against HEK293 cells assessed as reduction in cell viability at 64 ug/ml incubated for 24 hrs by resazurin dye based fluorescence analysis; type: toxicity; conditions: human, hek293, 24 h, dose 64 µg/ml; summary of the method: as §2
[6] = tested on: Staphylococcus aureus; experiment: Antibacterial activity against Staphylococcus aureus JE2 harboring […] assessed as reduction in bacterial growth incubated overnight in presence of fosfomycin by double dilution method; type: functional; summary of the method: as §1
[7] = tested on: Staphylococcus aureus; experiment: Antibacterial activity against Staphylococcus aureus lacking FosB; type: functional
[8] = tested on: Staphylococcus aureus; experiment: Antibacterial activity against Staphylococcus aureus harboring FosB; type: functional; summary of the method: as §1
[9] = target: T1, Metallothiol transferase FosB; experiment: Competitive inhibition of Staphylococcus aureus FosB using L-cysteine as substrate assessed as inhibition constant for initial binding event by absorbance based DTNB assay
[10] = target: T1, Metallothiol transferase FosB; experiment: Parabolic competitive inhibition of Staphylococcus aureus FosB using L-cysteine as substrate assessed as inhibition constant for initial binding event by absorbance based DTNB assay
Summary of the method: (§3)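 FosB from S. aureus, steady-state Michaelis–Menten kinetics with L-cysteine as the thiol co-substrate (instead of BSH) and varied fosfomycin. Rates read by absorbance-based DTNB assay at several fixed inhibitor concentrations. Initial velocities globally fit to a parabolic competitive model (two inhibitor molecules bind). Ki1 is the first binding event, Ki2 the second.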

[11] = target: T1, Metallothiol transferase FosB; experiment: Parabolic competitive inhibition of Staphylococcus aureus FosB using L-cysteine as substrate assessed as inhibition constant for second binding event by absorbance based DTNB assay; summary of the method: as §3

T1 sequence (Q5HDM4 whole entry): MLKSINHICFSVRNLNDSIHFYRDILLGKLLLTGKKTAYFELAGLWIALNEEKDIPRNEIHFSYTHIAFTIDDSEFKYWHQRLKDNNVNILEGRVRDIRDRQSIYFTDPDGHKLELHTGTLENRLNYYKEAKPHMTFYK

Row | SMILES | MIC [1] [µg/mL] | Activity [2] | pKi [3] | MIC [4] [µg/mL] | Activity [5] | MIC [6] [µg/mL] | MIC [7] [µg/mL] | MIC [8] [µg/mL] | pKi [9] | pKi [10] | pKi [11]
1 | CC(C)[C@H](O)P(=O)(O)O | > 128 | Non-Toxic | 2.45 | 8 | Non-Toxic | > 128 |  |  |  |  | 
2 | CC[C@@H](O)P(=O)(O)O |  | Non-Toxic | 2.80 | 8 | Non-Toxic | > 128 |  |  |  |  | 
3 | O=C(O)CCP(=O)(O)O |  | Non-Toxic |  |  | Non-Toxic |  |  |  |  |  | 
4 | CC(C(=O)O)C(=O)O [METHYLMALONIC ACID] |  | Non-Toxic |  |  | Non-Toxic |  |  |  |  |  | 
5 | C[C@@H]1O[C@@H]1P(=O)(O)O [FOSFOMYCIN] | > 128 | Non-Toxic |  |  | Non-Toxic |  | 0.5 (≈ 3.62 µM) | 64 (≈ 464 µM) |  |  | 
6 | C[C@@H](C(=O)O)P(=O)(O)O | > 128 | Non-Toxic |  | 8 | Non-Toxic | > 128 |  |  | 3.37 |  | 
7 | O=P(O)(O)CCP(=O)(O)O |  | Non-Toxic |  |  | Non-Toxic |  |  |  |  |  | 
8 | C[C@H](CO)P(=O)(O)O | > 128 | Non-Toxic | 2.28 | 8 | Non-Toxic | > 128 |  |  |  |  | 
9 | O=C(O)CP(=O)(O)O [FOSFONET] | > 128 | Non-Toxic |  | 8 | Non-Toxic | > 128 |  |  |  | 3.05 | 3.68
